Measurements taken from ChEMBL document CHEMBL4043223, “Structure-activity relationship study of small molecule inhibitors of the DEPTOR-mTOR interaction” (Bioorg Med Chem Lett, 2017).
Each block holds one compound with its values, some of them ahead of it. The source made the active and inactive calls. The calls are words filed in the database; no cut-off is given here.

Assays:
[1] = test system: RPMI-8226; assay: Cytotoxicity against human RPMI8226 cells after 48 hrs by MTT assay; format: functional, cell-based; settings: RPMI-8226, 48 h
Outline: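 MTT in RPMI-8226 cells: 1–2 × 10^4 cells per well in complete medium, exposed 48 h to a range of compound concentrations. MTT reduction to formazan read at 570 nm. Quadruplicate wells per group; OD given as % of DMSO-only control set at 100%. IC50 taken from the concentration series.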

[2] = test system: MM1.S; assay: Cytotoxicity against human MM1S cells after 48 hrs by MTT assay; format: functional, cell-based
Outline: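 MM1.S myeloma cells (DEPTOR-over-expressing) in 48 h MTT: 1–2 × 10^4 cells per well, graded compound concentrations, formazan at 570 nm. Quadruplicate wells; survival as % of DMSO control; IC50 derived from the concentration range.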

[3] = molecular target: DEP domain-containing mTOR-interacting protein (Homo sapiens) (UniProt Q8TB45); assay: Inhibition of mTOR binding to DEPTOR in human RPMI8226 cells assessed as increase in mTORC1-associated p70 phosphorylation at […] after 6 hrs by Western blot analysis; format: cell-based
Sequence of DEP domain-containing mTOR-interacting protein (Homo sapiens) (Q8TB45 whole entry, the tested form may be a part): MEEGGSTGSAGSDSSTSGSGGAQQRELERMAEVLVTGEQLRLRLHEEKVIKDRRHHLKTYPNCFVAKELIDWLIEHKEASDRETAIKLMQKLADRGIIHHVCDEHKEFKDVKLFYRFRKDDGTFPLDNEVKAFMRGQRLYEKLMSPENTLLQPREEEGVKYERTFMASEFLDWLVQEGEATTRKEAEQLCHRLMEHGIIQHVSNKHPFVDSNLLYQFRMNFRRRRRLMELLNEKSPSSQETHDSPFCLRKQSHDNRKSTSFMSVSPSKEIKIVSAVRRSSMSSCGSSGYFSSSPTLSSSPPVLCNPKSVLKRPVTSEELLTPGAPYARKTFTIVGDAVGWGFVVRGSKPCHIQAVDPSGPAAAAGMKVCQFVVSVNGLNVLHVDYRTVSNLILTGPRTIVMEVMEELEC

[4] = test system: RPMI-8226; assay: Induction of apoptosis in human RPMI8226 cells assessed as caspase3 activation at 0.12 to 2 uM after 48 hrs by cytofix/cytoperm staining based flow cytometry; format: functional, cell-based
Outline: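 Caspase-3 flow cytometry 48 h after drug exposure of 8226 cells. 10^6 cells washed in PBS, fixed and permeabilized in cytofix/cytoperm, stained 30 min with PE-conjugated anti-active-caspase-3 (1:5 dilution). % apoptosis = drug-treated minus DMSO-control positives; mean ± SD, n = 4.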

[5] = test system: PBL; assay: Cytotoxicity against PBL (unknown origin) after 48 hrs by MTT assay; format: cell-based
Outline: (§1)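 Normal peripheral blood lymphocytes tested head-to-head with 8226 myeloma cells in 48 h MTT assays. […] Therapeutic index = IC50(PBL)/IC50(8226).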

[6] = Therapeutic index, ratio of IC50 for PBL (unknown origin) to IC50 for human RPMI8226 cells; outline: as §1
[7] = molecular target: DEP domain-containing mTOR-interacting protein (Homo sapiens) (UniProt Q8TB45); assay: Inhibition of mTOR binding to DEPTOR in human RPMI8226 cells at 0.5 uM treated 6 hrs followed by DEPTOR immunoprecipitation by immunoblotting analysis; format: cell-based
Outline: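 Co-immunoprecipitation: 8226 cells treated 6 h with DMSO or 0.5 µM compound. DEPTOR immunoprecipitated; precipitates immunoblotted for DEPTOR and bound mTOR.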

[8] = test system: RPMI-8226; assay: Cytotoxicity against RAPTOR knockdown human RPMI8226 cells at 0.12 to 1 uM after 48 hrs by MTT assay; format: functional, cell-based
Outline: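 8226 cells infected with lentivirus carrying shRAPTOR or control shSCRAMBLE, knockdown confirmed by immunoblot. Cells then incubated with increasing compound concentrations; MTT read-out after 48 h, formazan at 570 nm, as % of DMSO control.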

[9] = molecular target: DEP domain-containing mTOR-interacting protein (Homo sapiens) (UniProt Q8TB45); assay: Inhibition of mTOR binding to DEPTOR in human RPMI8226 cells assessed as increase in mTORC1-associated p70 phosphorylation at 1 uM after 6 hrs by Western blot analysis; format: cell-based
Outline: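 8226 cells exposed 6 h to compound, DMSO in untreated controls. Lysates run on 12.5% SDS-PAGE, transferred to PVDF, probed for phospho- and total p70. Densitometric phospho/total ratio expressed as fold versus parent compound B set at 1; mean ± SD, n = 4.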

[10] = test system: RPMI-8226; assay: Cytotoxicity against human RPMI8226 cells at 1 to 2 uM after 6 hrs by MTT assay; format: cell-based; settings: rpmi-8226, 6 h
[11] = test system: RPMI-8226; assay: Cytotoxicity against human RPMI8226 cells at 0.5 uM after 6 hrs by MTT assay; format: cell-based; settings: rpmi-8226, 6 h
[12] = test system: RPMI-8226; assay: Cytotoxicity against human RPMI8226 cells at 0.05 to 0.2 uM after 6 hrs by MTT assay; format: cell-based; settings: rpmi-8226, 6 h
[13] = molecular target: DEP domain-containing mTOR-interacting protein (Homo sapiens) (UniProt Q8TB45); assay: Inhibition of DEPTOR in human RPMI8226 cells assessed as upregulation of mTORC1-dependant p21 expression at 0.5 to 2 uM after 6 hrs by Western blot analysis; format: cell-based
[14] = molecular target: DEP domain-containing mTOR-interacting protein (Homo sapiens) (UniProt Q8TB45); assay: Inhibition of mTOR binding to DEPTOR in human RPMI8226 cells assessed as increase in mTORC2-associated AKT phosphorylation at S473 residue by Western blot analysis; format: cell-based
[15] = test system: RPMI-8226; assay: Cytotoxicity against human RPMI8226 cells after 48 hrs in presence of mTOR inhibitor pp242 by MTT assay; format: functional, cell-based
[16] = test system: RPMI-8226; assay: Induction of apoptosis in human RPMI8226 cells assessed as caspase3 activation in presence of mTOR inhibitor pp242 by cytofix/cytoperm staining based flow cytometry; format: functional, cell-based
[17] = molecular target: DEP domain-containing mTOR-interacting protein (Homo sapiens) (UniProt Q8TB45); assay: Inhibition of mTOR binding to DEPTOR in human RPMI8226 cells assessed as increase in mTORC1-associated 4E-BP1 phosphorylation by Western blot analysis; format: cell-based
[18] = molecular target: DEP domain-containing mTOR-interacting protein (Homo sapiens) (UniProt Q8TB45); assay: Inhibition of mTOR binding to DEPTOR in human RPMI8226 cells assessed as increase in mTORC1-associated S6 phosphorylation by Western blot analysis; format: cell-based
[19] = molecular target: DEP domain-containing mTOR-interacting protein (Homo sapiens) (UniProt Q8TB45); assay: Inhibition of mTOR binding to DEPTOR in human RPMI8226 cells assessed as increase in mTORC2-associated SGK phosphorylation by Western blot analysis; format: cell-based
[20] = molecular target: DEP domain-containing mTOR-interacting protein (Homo sapiens) (UniProt Q8TB45); assay: Inhibition of mTOR binding to DEPTOR in human RPMI8226 cells assessed as decrease in AKT phosphorylation at […] residue by Western blot analysis; format: cell-based
[21] = test system: Mus musculus; assay: Toxicity in mouse xenografted with human RPMI8226 cells assessed as effect on RBC level at 20 mg/kg, ip administered daily for 3 days measured post last dose; format: organism-based; settings: in vivo, 72 h
Outline: (§2)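 Immunodeficient mice inoculated subcutaneously with 8226 myeloma cells. Once tumors reached 500 mm3, daily treatment at 20 mg/kg was started.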

[22] = test system: Mus musculus; assay: Toxicity in mouse xenografted with human RPMI8226 cells assessed as effect on WBC level at 20 mg/kg, ip administered daily for 3 days measured post last dose; format: organism-based; settings: in vivo, 72 h; outline: as §2
[23] = test system: Mus musculus; assay: Toxicity in mouse xenografted with human RPMI8226 cells assessed as effect on platelet level at 20 mg/kg, ip administered daily for 3 days measured post last dose; format: organism-based; settings: in vivo, 72 h; outline: as §2
[24] = test system: RPMI-8226; assay: Anti-tumor activity against human RPMI8226 cells xenografted in mouse assessed as reduction in tumor growth at 20 mg/kg, ip administered daily for 3 days measured post last dose; format: functional, organism-based; outline: as §2
[25] = species on record: Homo sapiens; assay: Activation of mTORC1 in DEPTOR knockdown human RPMI8226 cells assessed as increase in p70 phosphorylation
Outline: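 DEPTOR silenced in 8226 cells by shRNA lentivirus, with shScramble-transfected cells as control. Cells drug-treated, then p70 phosphorylation assessed by immunoblot.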

Structure (SMILES): O=C(c1ccccc1)N(N=C1C(Cl)=C(Cl)C(Cl)=C1Cl)C(=O)c1ccccc1
IC50 [1]: 800 nM
IC50 [2]: 2000 nM

inhibition [3]: Active
inhibition [7]: Active
inhibition [9]: Active
Structure (SMILES): Fc1ccc(NN=C2C(Cl)=C(Cl)C(Cl)=C2Cl)cc1
IC50 [1]: 600 to 700 nM
IC50 [2]: 1300 nM
Activity [4]: Active
IC50 [5]: 20000 nM
Ratio IC50 [6]: 33
Activity [8]: inactive

Structure (SMILES): Fc1ccccc1NN=C1C(Cl)=C(Cl)C(Cl)=C1Cl
IC50 [1]: > 3000 nM
IC50 [2]: > 3000 nM

Structure (SMILES): O=C(NN=C1C(Cl)=C(Cl)C(Cl)=C1Cl)c1ccccc1
Activity [10]: Toxic
Activity [11]: Toxic
Activity [12]: Non-Toxic
IC50 [1]: 600 nM
IC50 [2]: 800 nM

Structure (SMILES): Cc1ccc(C(=O)N(N=C2C(Cl)=C(Cl)C(Cl)=C2Cl)C(=O)c2ccc(C)cc2)cc1
IC50 [1]: 500 nM
IC50 [2]: 500 nM

Structure (SMILES): ON=C1C(Cl)=C(Cl)C(Cl)=C1Cl
IC50 [1]: > 5000 nM

Structure (SMILES): NN=C1c2ccccc2-c2ccccc21
IC50 [1]: > 5000 nM

Structure (SMILES): CC(C)(C)OC(=O)NN=C1c2ccccc2-c2ccccc21
IC50 [1]: > 5000 nM
IC50 [2]: > 5000 nM

Structure (SMILES): COc1cccc(NN=C2C(Cl)=C(Cl)C(Cl)=C2Cl)c1
IC50 [1]: > 3000 nM
IC50 [2]: > 3000 nM

inhibition [13]: Active
inhibition [3]: Active
inhibition [9]: Active
Structure (SMILES): CC(C)(C)C(=O)NN=C1C(Cl)=C(Cl)C(Cl)=C1Cl
IC50 [1]: 90 to 120 nM
IC50 [2]: 2000 nM
Activity [4]: Active
IC50 [5]: 1250 nM
Ratio IC50 [6]: 14

Structure (SMILES): Fc1cccc(NN=C2c3ccccc3-c3ccccc32)c1
IC50 [1]: > 5000 nM
IC50 [2]: > 5000 nM

Structure (SMILES): ClC1=C(Cl)C(Cl)=C(Cl)C1=NNc1ccccc1
IC50 [1]: 600 to 700 nM
IC50 [2]: 2000 nM

Structure (SMILES): ClC1=C(Cl)C(Cl)=C(Cl)C1=NNC1CCCCC1
IC50 [1]: 3000 to 5000 nM
IC50 [2]: > 3000 nM

inhibition [14]: Active
inhibition [13]: Active
inhibition [3]: Active
inhibition [7]: Active
inhibition [17]: Active
inhibition [18]: Active
inhibition [19]: Active
inhibition [20]: Active
Activity [25]: inactive
inhibition [9]: Active
Structure (SMILES): FC(F)(F)c1cccc(NN=C2C(Cl)=C(Cl)C(Cl)=C2Cl)c1
IC50 [1]: 110 to 170 nM
IC50 [2]: 1000 nM
Activity [4]: Active
IC50 [5]: 15000 nM
Ratio IC50 [6]: 136
Activity [8]: inactive
Activity [15]: inactive
Activity [16]: inactive
Activity [21]: Non-Toxic
Activity [22]: Non-Toxic
Activity [23]: Non-Toxic
Activity [24]: Active
